Assay results as given in ChEMBL document CHEMBL1921787, “Synthesis and antihepatotoxic activity of 5-(2,3-dihydro-1,4-benzodioxane-6-yl)-3-substituted-phenyl-4,5-dihydro-1H-pyrazole derivatives” (2011).
Activity calls are given as the source filed them. No cut-off for these calls is given here.

How the values were obtained:
Rattus norvegicus [1] = test: Antihepatotoxic effect against CCl4-induced liver damage in rat assessed as appearance of sinusoidal dilution in centrizonal area at 10 mg/kg, po by microscopic examination-based histopathological analysis; type: functional, organism-based; design: dose 10 mg/kg
How it was run: (§1)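 Livers taken from Wistar rats (n = 5 per group) dosed with CCl4 1.5 ml/kg p.o. plus agents at 10 mg/kg p.o.; silymarin reference and normal controls included. Liver sections examined microscopically and scored descriptively for necrosis, inflammation, sinusoidal dilatation, central vein appearance, cytoplasmic staining, parenchyma and vascular change.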

Rattus norvegicus [2] = test: Antihepatotoxic activity against CCl4-induced liver damage in rat assessed as decrease in serum SGOT level at 10 mg/kg, po by calorimetric assay (reference value: 74.52 +/- 0.695 IU/L); type: functional
Rattus norvegicus [3] = test: Antihepatotoxic activity against CCl4-induced liver damage in rat assessed as increase in total protein level at 10 mg/kg, po (reference value: 3.54 +/- 0.67 g/dl); type: functional
Rattus norvegicus [4] = test: Antihepatotoxic effect against CCl4-induced liver damage in rat assessed as appearance of normal parenchyma at 10 mg/kg, po by microscopic examination-based histopathological analysis; type: functional, organism-based; design: dose 10 mg/kg; how it was run: as §1
Rattus norvegicus [5] = test: Antihepatotoxic activity against CCl4-induced liver damage in rat assessed as decrease in ALP level at 10 mg/kg, po after 1 hr by photoelectric reading analysis (reference value: 66.157 +/- 2.886 KA); type: functional
Rattus norvegicus [6] = test: Antihepatotoxic activity against CCl4-induced liver damage in rat assessed as decrease in serum SGPT level at 10 mg/kg, po by calorimetric assay (reference value: 85.27 +/- 2.05 IU/L); type: functional
Rattus norvegicus [7] = test: Antihepatotoxic effect against CCl4-induced liver damage in rat assessed as appearance of mild dilution of sinusoidal spaces at 10 mg/kg, po by microscopic examination-based histopathological analysis; type: functional, organism-based; design: dose 10 mg/kg; conditions: Sinusoidal space; how it was run: as §1
Rattus norvegicus [8] = test: Antihepatotoxic effect against CCl4-induced liver damage in rat assessed as absence of necrosis at 10 mg/kg, po by microscopic examination-based histopathological analysis; type: functional, organism-based; design: dose 10 mg/kg; how it was run: as §1
Rattus norvegicus [9] = test: Antihepatotoxic effect against CCl4-induced liver damage in rat assessed as appearance of visible central vein at 10 mg/kg, po by microscopic examination-based histopathological analysis; type: functional, organism-based; design: dose 10 mg/kg; how it was run: as §1
Rattus norvegicus [10] = test: Antihepatotoxic effect against CCl4-induced liver damage in rat assessed as appearance of uniformly stained cytoplasm at 10 mg/kg, po by microscopic examination-based histopathological analysis; type: functional, organism-based; design: dose 10 mg/kg; how it was run: as §1
Rattus norvegicus [11] = test: Antihepatotoxic effect against CCl4-induced liver damage in rat assessed as appearance of moderate sinusoidal dilution around central vein at 10 mg/kg, po by microscopic examination-based histopathological analysis; type: functional, organism-based; design: dose 10 mg/kg; how it was run: as §1
Rattus norvegicus [12] = test: Antihepatotoxic effect against CCl4-induced liver damage in rat assessed as fine vascular changes in hepatocytes at 10 mg/kg, po by microscopic examination-based histopathological analysis; type: functional, organism-based; design: dose 10 mg/kg; conditions: Hepatocyte; how it was run: as §1
Rattus norvegicus [13] = test: Antihepatotoxic effect against CCl4-induced liver damage in rat assessed as appearance of moderate sinusoidal dilution at 10 mg/kg, po by microscopic examination-based histopathological analysis; type: functional, organism-based; design: dose 10 mg/kg; how it was run: as §1
Rattus norvegicus [14] = test: Antihepatotoxic effect against CCl4-induced liver damage in rat assessed as appearance of clear central vein at 10 mg/kg, po by microscopic examination-based histopathological analysis; type: functional, organism-based; design: dose 10 mg/kg; how it was run: as §1
Rattus norvegicus [15] = test: Antihepatotoxic effect against CCl4-induced liver damage in rat assessed as appearance of little dilution at 10 mg/kg, po by microscopic examination-based histopathological analysis; type: functional, organism-based; design: dose 10 mg/kg; how it was run: as §1

| Compound | Activity (Rattus norvegicus [1]) | Activity (Rattus norvegicus [2]) [IU/L] | Activity (Rattus norvegicus [3]) [g/dL] | Activity (Rattus norvegicus [4]) | Activity (Rattus norvegicus [5]) [KA] | Activity (Rattus norvegicus [6]) [IU/L] | Activity (Rattus norvegicus [7]) | Activity (Rattus norvegicus [8]) | Activity (Rattus norvegicus [9]) | Activity (Rattus norvegicus [10]) | Activity (Rattus norvegicus [11]) | Activity (Rattus norvegicus [12]) | Activity (Rattus norvegicus [13]) | Activity (Rattus norvegicus [14]) | Activity (Rattus norvegicus [15]) |
| --- | --- | --- | --- | --- | --- | --- | --- | --- | --- | --- | --- | --- | --- | --- | --- |
| COc1ccc(C2=NNC(c3ccc4c(c3)OCCO4)C2)cc1OC (stereo not drawn) | Active | 58.85 | 3.82 | Active | 49.48 | 64.95 |  |  |  |  |  |  |  |  |  |
| SILYMARIN |  | 56.2 | 4.2 |  | 48.6 | 61.3 | Active | Active | Active | Active |  |  |  |  |  |
| c1ccc(C2=NNC(c3ccc4c(c3)OCCO4)C2)cc1 (stereo not drawn) |  | 62.85 | 4.04 |  | 53.14 | 65 |  |  |  |  | Active | Active |  |  |  |
| Clc1ccc(C2=NNC(c3ccc4c(c3)OCCO4)C2)cc1 (stereo not drawn) |  | 63.42 | 3.91 |  | 46.06 | 65.81 |  |  |  |  | Active | Active |  |  |  |
| Oc1ccc(C2=NNC(c3ccc4c(c3)OCCO4)C2)c(O)c1 (stereo not drawn) |  | 58.57 | 3.82 | Active | 58.22 | 62.09 |  |  |  |  |  |  | Active |  |  |
| Cc1cccc(C2=NNC(c3ccc4c(c3)OCCO4)C2)c1 (stereo not drawn) |  | 64.85 | 3.98 |  | 55.74 | 64.13 |  |  |  |  |  |  |  | Active | Active |
